Results on 1 compound are retold here after ChEMBL document CHEMBL4396890, “Synthesis, Biological Evaluation, Structure-Activity Relationship, and Mechanism of Action Studies of Quinoline-Metronidazole Derivatives Against Experimental Visceral Leishmaniasis” (J Med Chem, 2019).

Data set [1] concerns Leishmania donovani. Briefly: Antileishmanial activity against Leishmania donovani MHOM/IN/80/Dd8 amastigotes harboring luciferase reporter gene infected in mouse J774 cells assessed as stimulation of host immunity by measuring change in IL12 level at 50 uM after 48 hrs by ELISA. Type of data set: functional, organism-based. Put shortly: (§1)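 Infected J774 macrophages (24 h infection) were treated with 50 μM compound for 48 h. Culture supernatants were assayed by ELISA for TNF-α and IL-12 (Th1) and for TGF-β and IL-10 (Th2), compared with infected untreated cells.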

Data set [2] deals with Leishmania donovani. Briefly: Antileishmanial activity against Leishmania donovani MHOM/IN/80/Dd8 promastigotes infected in BALB/c mouse assessed as reduction in parasite load in liver at 100 mg/kg, ip administered once daily for 5 days measured 7 days post dose by giemsa staining-based assay relative to control. It counts as functional. The arrangement: scale not given: the % may be the effect or the level left. Put shortly:
(§2)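 Hamster-passaged strain was transformed to promastigotes. Stationary-phase cells (2 × 10^7 in 0.2 mL PBS) were injected into the tail vein of BALB/c mice. From day 15 post-infection, mice received compound ip in 8% DMSO in PBS for 5 consecutive days, 5 mice per group. Mice were killed day 7 post-treatment. Liver and spleen burden was read from Giemsa-stained stamp smears as LDU.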

Data set [3] deals with Leishmania donovani. The experiment in a line: Antileishmanial activity against Leishmania donovani MHOM/IN/80/Dd8 amastigotes harboring luciferase reporter gene infected in mouse J774 cells assessed as stimulation of host immunity by measuring change in TGFbeta level at 50 uM after 48 hrs by ELISA. It counts as functional, organism-based. The essentials: as §1
For data set [4], the system named is Leishmania donovani. Briefly: Antileishmanial activity against Leishmania donovani MHOM/IN/80/Dd8 promastigotes infected in BALB/c mouse assessed as reduction in parasite load in spleen at 100 mg/kg, ip administered once daily for 5 days measured 7 days post dose by giemsa staining-based assay relative to control. It counts as functional. The arrangement: scale not given: the % may be the effect or the level left. The essentials:
as §2

Data set [5] in a line: Half life in BALB/c mouse at 50 mg/kg, po administered via gavage by LC-MS/MS analysis. The conditions noted are these: in vivo. Type of data set: ADME, organism-based.
Data set [6] concerns Leishmania donovani. The experiment in a line: Induction of apoptosis in Leishmania donovani MHOM/IN/80/Dd8 promastigotes assessed as late apoptotic cells at 50 uM measured after 12 hrs by Annexin V-FITC/propidium iodide staining based assay (reference value: 0.46%). Type of data set: functional.
Data set [7] relates to Leishmania donovani. The experiment in a line: Induction of apoptosis in Leishmania donovani MHOM/IN/80/Dd8 promastigotes assessed as late apoptotic cells at 50 uM measured after 48 hrs by Annexin V-FITC/propidium iodide staining based assay (reference value: 0.02%). Type of data set: functional.
Data set [8] can be described thus: AUC (0 to infinity) in BALB/c mouse at 50 mg/kg, po administered via gavage by LC-MS/MS analysis. Type of data set: ADME, organism-based. More on the design: dose 50 mg/kg, time infinity, route oral. As to conditions: in vivo.
Data set [9] has as its system Leishmania donovani. Briefly: Induction of apoptosis in Leishmania donovani MHOM/IN/80/Dd8 promastigotes assessed as DNA fragmentation at 50 uM after 48 hrs by TUNEL staining-based fluorescence assay. It counts as functional, organism-based. The essentials:
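Log-phase promastigotes (1 × 10^5) were treated with 50 μM compound or 0.1% DMSO vehicle for 48 h. DNA fragmentation was labelled with an APO-BrdU TUNEL kit with PI counterstain. Cells were imaged by phase-contrast and fluorescence microscopy.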

The subject of data set [10] is Leishmania donovani. The experiment in a line: Induction of mitochondrial potential loss in Leishmania donovani MHOM/IN/80/Dd8 promastigotes assessed as shift in red to green fluorescence at 50 uM after 24 hrs by JC1 dye-based flow cytometry (reference value: 7.37%). It counts as functional. Put shortly: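 Exponential-phase promastigotes were incubated with 50 μM compound for 6−48 h, or 0.1% DMSO vehicle. CCCP (50 μM) served as positive control. After JC-1 staining, the red-to-green fluorescence shift was measured by flow cytometry.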

Data set [11] deals with Leishmania donovani. The experiment in a line: Antileishmanial activity against Leishmania donovani MHOM/IN/80/Dd8 promastigotes infected in BALB/c mouse assessed as reduction in parasite load in liver at 25 mg/kg, ip administered once daily for 5 days measured 7 days post dose by giemsa staining-based assay relative to control. Type of data set: functional. The arrangement: scale not given: the % may be the effect or the level left. Put shortly:
as §2

Activity calls are given as the source filed them. The calls are words filed in the database; no cut-off is given here.

Take `Cc1cc(-c2ccc(OCCn3c([N+](=O)[O-])cnc3C)cc2)nc2ccccc12`: the result with Leishmania donovani [1] and with Leishmania donovani [3] was inactive. Also, the Activity is reported as 82.5% with Leishmania donovani [2]; 81.7% in the data set on Leishmania donovani [4]; 20.59% in the data set with Leishmania donovani [6]; 0.41% in the data set with Leishmania donovani [7]; 54.18% with Leishmania donovani [10]; greater than 62% in the data set with Leishmania donovani [11]. The compound further showed a half-life in data set [5] of 4.02 h. Also, the total exposure AUC(0-inf) in data set [8] worked out at 18200 ng·h/mL. Further, the outcome in the data set on Leishmania donovani [9] was Active.
